Structures are written as SMILES.

What all share (format): cell-based
For data set [1], the system named is Plasmodium falciparum (NF54 strain). Put plainly: in vitro antiplasmodial activity, chloroquine-sensitive NF54 strain. To be noted: NF54, read-out: IC50 P. falciparum (NF54 strain). The procedure, abridged: (§1)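 Test compounds were run in vitro in parallel against P. falciparum NF54 and K1, T. cruzi Tulahuen C4 amastigotes, T. b. rhodesiense STIB 900 trypomastigotes, L. donovani MHOM-ET-67/L82 amastigotes and rat L6 skeletal myoblasts. Each IC50 is the mean of two independent assays, with individual values within a factor of 2. Selectivity index = L6 IC50 ÷ P. falciparum IC50 for the respective strain.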

Data set [2] in a line: cytotoxicity against mammalian host cells. As to conditions: rat, rat skeletal myoblast L6 cells. The procedure, abridged:
as §1

The subject of data set [3] is Trypanosoma brucei rhodesiense (STIB 900 strain, trypomastigotes). Put plainly: in vitro activity against Trypanosoma brucei rhodesiense. As to conditions: RHODESIENSE|STIB900, read-out: IC50 T. brucei rhodesiense. In a few lines:
as §1

The test system of data set [4] is Leishmania donovani (MHOM-ET-67/L82, amastigotes). Put plainly: in vitro activity against Leishmania donovani. As to conditions: read-out: IC50 L. donovani. In a few lines:
as §1

Turning to `C[C@@H]1CC[C@H]2[C@@H](C)C(=O)O[C@@H]3O[C@@]4(C)CC[C@@H]1[C@]32OO4` [Artemisinin], in data set [1], the 50% inhibitory concentration (IC50) (commonly the concentration that gives 50% inhibition) amounted to 21 nM.
In turn, `COc1cc([C@@H]2c3cc4c(cc3[C@H](O)[C@H]3COC(=O)[C@H]23)OCO4)cc(OC)c1OC` [Podophyllotoxin] showed an IC50 in data set [2] of 9.6 nM.
Take `Nc1nc(N)nc(Nc2ccc([As]3SCC(CO)S3)cc2)n1` (stereo not shown) [Melarsoprol]: the IC50 in data set [3] is 30 nM.
With `CCCCCCCCCCCCCCCCOP(=O)([O-])OCC[N+](C)(C)C` [Miltefosine], in data set [4], the IC50 amounted to 1080 nM.

The record behind these values is publication PMC9063559 (RSC Advances, 2019).
